# The source made the active and inactive calls.
# Tests used:
# [1] = molecular target: T1, Cannabinoid receptor 1 (Homo sapiens, UniProt P21554); experiment: Agonist activity at human CB1R expressed in CHO cells by Ca2+ flux assay; type: functional, cell-based
# Summary of the method: (§1)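 CHO cells stably co-expressing human CB1 or CB2 with Gαq16 were seeded at 40000/well and grown 24 h at 37 °C. They were loaded 1 h at 37 °C with Fluo-4 AM (2 μM final) in HBSS/20 mM HEPES/1% BSA/probenecid. Agonist was added after ~17 s baseline, and fluorescence (ex 488/em 525) was read each 1 s for 60 s. Runs were done 3–6 times; mean ± SEM.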
# [2] = molecular target: T2, Cannabinoid receptor 2 (Homo sapiens, UniProt P34972); experiment: Agonist activity at human CB2R expressed in CHO cells by Ca2+ flux assay; type: functional, cell-based; summary of the method: as §1
# T2 sequence (P34972 whole entry): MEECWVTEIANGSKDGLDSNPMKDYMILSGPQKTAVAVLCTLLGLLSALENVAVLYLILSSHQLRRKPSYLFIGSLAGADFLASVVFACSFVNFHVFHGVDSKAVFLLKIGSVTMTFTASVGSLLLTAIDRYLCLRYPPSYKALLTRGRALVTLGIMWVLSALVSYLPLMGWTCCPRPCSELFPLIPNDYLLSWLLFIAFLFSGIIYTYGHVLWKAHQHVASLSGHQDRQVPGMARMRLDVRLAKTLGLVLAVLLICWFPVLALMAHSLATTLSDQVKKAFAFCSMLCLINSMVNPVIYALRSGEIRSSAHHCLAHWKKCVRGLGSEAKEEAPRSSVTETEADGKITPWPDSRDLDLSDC
# [3] = test system: Rattus norvegicus; experiment: Analgesic activity in naive Sprague-Dawley rat assessed as increase in tail flick latency at 0.3 mg/kg, ip up to 48 hrs by tail-flick assay; type: functional, organism-based
# Summary of the method: (§2)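 Naïve male Sprague–Dawley rats were dosed ip (DMSO/Cremophor EL/saline) or by gavage (DMSO in 20% condensed milk). Radiant heat was aimed 3 cm from the tail tip and latency timed by photocell. Baseline was set to ~5–7 s with a 25 s cutoff. Testing ran 1 h pre-dose and up to 48 h after. Peak effect was taken minus vehicle; n = 6–8; blinded.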
# [4] = Toxicity in naive Sprague-Dawley rat assessed as motor incoordination at 0.1 to 10 mg/kg administered through oral gavage after 2 to 48 hrs by rotarod test; type: organism-based; details: in vivo
# Summary of the method: (§3)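 Rats were trained 72 h earlier (3 sessions, 24 h apart) to stay ≥180 s on an accelerating rotarod (4–40 rev over 5 min). Time on rod was recorded to a 3 min cutoff, 1 h pre-dose and 2, 6, 24 and 48 h after ip or oral gavage dosing. Values are peak effect minus vehicle; n = 6–8; blinded.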
# [5] = Toxicity in naive Sprague-Dawley rat assessed as hypothermia at 0.1 to 10 mg/kg administered through oral gavage after 2 to 48 hrs by core temperature test; type: organism-based; details: in vivo
# Summary of the method: (§4)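 Naïve rats were acclimated to a restrainer (two 5-min sessions 20 min apart). Core temperature was taken before and 2, 6, 24 and 48 h after ip (DMSO/Cremophor EL/saline) or oral gavage (DMSO in 20% condensed milk) dosing. Dose-response points are mean peak effect minus vehicle; n = 6–8 rats; blinded.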
# [6] = Toxicity in naive Sprague-Dawley rat assessed as immobility at 0.1 to 10 mg/kg administered through oral gavage after 2 to 48 hrs by catalepsy ring test; type: organism-based; details: in vivo
# Summary of the method: (§5)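 In the ring immobility test, forepaws were placed on a 12 cm horizontal ring with hindpaws just touching the bench. Time to move off was recorded, 100 s cutoff. Testing was pre-dose and 2, 6, 24 and 48 h after ip or oral gavage dosing. Values are peak effect minus vehicle; n = 6–8; blinded.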
# [7] = test system: Rattus norvegicus; experiment: Analgesic activity in naive Sprague-Dawley rat assessed as tail flick latency at 0.1 to 10 mg/kg administered through oral gavage up to 48 hrs by tail-flick assay; type: functional, organism-based; summary of the method: as §2
# [8] = test system: Rattus norvegicus; experiment: Antiallodynic activity in SNE-induced mechanical allodynia naive Sprague-Dawley rat model assessed as reversible […] in hindpaw ipsilateral withdrawal threshold at 0.3 mg/kg, ip preincubated for 3 hrs followed by SNE addition; type: functional, organism-based
# Summary of the method: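 Male Sprague–Dawley rats received unilateral sciatic nerve entrapment. Testing began 8 days post-surgery at 3-day intervals, dosed ip in DMSO/Cremophor EL/saline. Hindpaw withdrawal threshold (g) was read with a digital von Frey meter, 4 readings per paw at 30 s spacing, averaged. Reads were taken 1 h before and 3, 6, 24 and 48 h after dosing; n = 8; blinded; one-way RM ANOVA.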
# [9] = Metabolic stability in Sprague-Dawley rat liver S9 fraction assessed as compound remaining at 10 uM measured at 1 hr by LC/MS analysis; type: ADME, subcellular; details: s9, 1 h
# Summary of the method: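 Compound (10 μM final, from 1 mM ethanol stock) was incubated at 37 °C in male Sprague–Dawley rat liver S9 (1 mg protein/mL). The mix held an NADPH-regenerating system (1 mM NADP, 5 mM glucose 6-phosphate, 1 U/mL G6PDH) in 50 mM KPO4 pH 7.4 with 3 mM MgCl2, preincubated 5 min. Samples at 0–120 min were methanol-extracted and analysed by LC/MS.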
# [10] = molecular target: T2, Cannabinoid receptor 2; experiment: Displacement of [3H]-CP55940 from human CB2 receptor
# Summary of the method: (§6)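 Radioligand displacement used [3H]-CP55940 as tracer in heterologous competition binding. Unlabeled reference ligands defined nonspecific binding. Ki was calculated by Cheng–Prusoff.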
# [11] = Metabolic stability in Sprague-Dawley rat plasma assessed as compound remaining at 10 uM measured at 1 hr by LC/MS analysis; type: ADME, cell-free
# Summary of the method: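 Compound (10 μM final, from 1 mM ethanol stock) was incubated in male Sprague–Dawley rat plasma at 37 °C. Aliquots taken at 0, 30 and 60 min were extracted with 3 volumes methanol and centrifuged. Supernatants were analysed by LC/MS.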
# [12] = molecular target: T1, Cannabinoid receptor 1; experiment: Displacement of [3H]-CP55940 from human CB1 receptor; summary of the method: as §6
# [13] = test system: Rattus norvegicus; experiment: Analgesic activity in naive Sprague-Dawley rat assessed as tail flick latency at 0.01 mg/kg, ip up to 48 hrs by tail-flick assay; type: functional, organism-based; summary of the method: as §2
# [14] = Toxicity in naive Sprague-Dawley rat assessed as motor incoordination at 0.01 mg/kg, ip after 2 to 48 hrs by rotarod test; type: organism-based; details: in vivo; summary of the method: as §3
# [15] = Toxicity in naive Sprague-Dawley rat assessed as immobility at 0.01 mg/kg, ip by after 2 to 48 hrs by catalepsy ring test; type: organism-based; details: in vivo; summary of the method: as §5
# [16] = Toxicity in naive Sprague-Dawley rat assessed as hypothermia at 0.01 mg/kg, ip after 2 to 48 hrs by core temperature test; type: organism-based; details: in vivo; summary of the method: as §4
# [17] = Efflux ratio of permeability in MDCK cells expressing mdr1 at 10 uM by mass spectroscopic analysis; type: ADME, cell-based, Canis lupus familiaris; details: dog
# Summary of the method: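 MDCK-mdr1 monolayers were grown 4 days on Transwell filters in DMEM/F12 with 10% FBS. Compound (10 μM) was added apically in HBSS with 25 mM D-glucose, HEPES pH 7.4, and incubated 1 h at 37 °C. Apical and basal samples were quantified by LC-MS/MS (MRM). Values are the average of 2–3 measurements.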
# T1 sequence (P21554 whole entry): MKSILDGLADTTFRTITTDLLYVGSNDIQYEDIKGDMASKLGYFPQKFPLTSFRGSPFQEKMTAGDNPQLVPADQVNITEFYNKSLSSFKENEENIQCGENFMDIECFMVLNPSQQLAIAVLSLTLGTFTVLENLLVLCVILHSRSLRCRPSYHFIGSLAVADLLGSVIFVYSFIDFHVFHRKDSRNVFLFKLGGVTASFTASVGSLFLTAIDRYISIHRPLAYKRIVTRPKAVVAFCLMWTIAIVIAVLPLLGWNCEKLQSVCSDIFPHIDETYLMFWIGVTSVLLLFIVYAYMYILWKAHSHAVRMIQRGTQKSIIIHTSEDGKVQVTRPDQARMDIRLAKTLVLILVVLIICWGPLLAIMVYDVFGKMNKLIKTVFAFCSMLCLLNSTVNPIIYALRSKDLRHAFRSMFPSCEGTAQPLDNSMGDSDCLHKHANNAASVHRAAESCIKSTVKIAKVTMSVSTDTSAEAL
SMILES,EC50 [1] [nM],Emax [1] [%],EC50 [2] [nM],Emax [2] [%],Activity [3],Activity [7],Stability [9] [%],Stability [11] [%],Ki [12] [nM],other results
CCc1ccc(/C=C2\C=C(CCN3CCOCC3)c3ccccc32)c2ccccc12,141,121,163,59,Active,Active,,,,Activity [4]: Non-Toxic; Activity [5]: Non-Toxic; Activity [6]: Non-Toxic
COc1ccc(/C=C2\C=C(CCN3CCOCC3)c3ccccc32)c2ccccc12,196,114,194,52,Active,Active,43,100,,Activity [8]: Active; Ki [10]: 4.07 nM; Activity [4]: Non-Toxic; Activity [5]: Non-Toxic; Activity [6]: Non-Toxic
CCCCCn1cc(C(=O)c2ccc(C(=O)O)c3ccccc23)c2ccccc21,,,,,,,,,> 10000,
CCCCCn1cc(C(=O)c2cccc3ccccc23)c2c(F)cccc21,,,,,,,5,69,,
C1=C(CCN2CCOCC2)c2ccccc2/C1=C/c1ccco1,,,,,,,,,> 10000,
COc1ccc(C(=O)c2c(C)n(CC[N+]3(C)CCOCC3)c3ccccc23)cc1,,,,,,,,,> 10000,
O=C(O)CCCCn1cc(C(=O)c2cccc3ccccc23)c2ccccc21,,,,,,,,,> 10000,
CCCCCCC(C)(C)c1cc(O)c2c(c1)OC(C)(C)[C@@H]1CC=C(CO)C[C@@H]21,,,,,Active,Active,,,,Activity [13]: Active; Activity [14]: Toxic; Activity [15]: Toxic; Activity [16]: Toxic
C1=C(CCN2CCOCC2)c2ccccc2/C1=C/c1cccc2ccccc12,257,103,138,27,,,22.5,98.5,,Activity [8]: Active; Ratio [17]: 0.001
